# Experimental data from PubChem BioAssay AID463209 (The Scripps Research Institute Molecular Screening Center, 2010).
# Calls of active or inactive are those of the source.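 The calls were made as follows: active = parasite growth inhibition of at least 50% in red blood cells; inactive = the rest.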
# System: P. falciparum 3D7 in RBCs, 3H-hypoxanthine incorporation, 48 h
# Experiment: blood-stage malaria parasite growth inhibition – cell-based, radiolabel readout, RBCs, P. falciparum M1AAP inhibitor project, late-stage follow-up (AID 463209)
# Details: at 10 µM; stronger effect = higher value
# Procedure, shortened: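 Dosing: 10 µM single dose / Material: P. falciparum 3D7-infected erythrocytes / Buffer or medium: hypoxanthine-free RPMI medium with 10% serum / Technique: 3H beta counting after harvest / Benchmarks: uninfected RBC background wells and DMSO-treated infected wells / Repeats: 6–9 replicates / Read-out: % growth inhibition versus vehicle control / Times: 48 h at 37 °C, low-oxygen gas mix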
row,SMILES,inhibition
1,O=C(O)CCC(=O)N1N=C(c2c(-c3ccccc3)c3cc(Cl)ccc3[nH]c2=O)CC1c1cccs1 (stereo not drawn),0% (inactive)
2,O=C(Nn1c(C2CCC2)nc2ccccc2c1=O)c1cccs1,8% (inactive)
3,COc1ccccc1-c1nc2ccccc2c(=O)n1NC(=O)c1cccs1,4% (inactive)
4,O=C1N=c2ccccc2=C1c1sc(=S)n(NC(=O)c2ccccc2)c1O,6% (inactive)
5,CC(=O)N1N=C(c2c(O)n(C)c(=O)n(C)c2=O)CC1c1ccccc1 (stereo not drawn),2% (inactive)
6,O=C(NCc1cccc(F)c1)C1CCN(S(=O)(=O)Cc2ccccc2)CC1,15% (inactive)
7,COc1ccc(OC)c(/C=C2\SC(=S)N(C(C(=O)O)c3ccccc3)C2=O)c1 (stereo not drawn),3% (inactive)
8,O=C1/C(=C/c2cccs2)SC(=S)N1NS(=O)(=O)c1ccccc1,1% (inactive)
9,COc1ccc(C2CC(c3c(-c4ccccc4)c4cc(Cl)ccc4[nH]c3=O)=NN2C(=O)CCC(=O)O)cc1 (stereo not drawn),0% (inactive)
10,O=C(NCc1ccco1)C1CCCN(S(=O)(=O)c2cccc3nonc23)C1 (stereo not drawn),0% (inactive)
11,O=C(O)CCC(=O)N1N=C(c2c(-c3ccccc3)c3cc(Cl)ccc3[nH]c2=O)CC1c1ccco1 (stereo not drawn),0% (inactive)
12,O=C1N=c2ccccc2=C1c1sc(=S)n(NC(=O)c2cccc(O)c2)c1O,0% (inactive)
13,O=C(NCCC1=CCCCC1)C1CCN(S(=O)(=O)c2ccc(Br)s2)CC1,0% (inactive)
